Test results as given in the M2OR odorant receptor database.

Columns and labels:
Conditions in all cases: stereoisomer not certain
UniProt Q8VGC6 = target: T1, UniProt Q8VGC6
T1 sequence (whole entry): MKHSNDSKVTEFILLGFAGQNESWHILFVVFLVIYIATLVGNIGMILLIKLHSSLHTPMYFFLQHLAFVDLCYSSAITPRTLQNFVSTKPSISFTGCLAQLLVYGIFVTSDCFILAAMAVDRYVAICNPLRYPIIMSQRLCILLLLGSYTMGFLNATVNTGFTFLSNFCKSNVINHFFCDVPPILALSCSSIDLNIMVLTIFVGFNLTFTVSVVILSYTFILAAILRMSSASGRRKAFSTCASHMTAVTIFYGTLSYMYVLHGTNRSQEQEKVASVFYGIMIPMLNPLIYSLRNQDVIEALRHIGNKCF
Procedure, shortened: (§1)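 Each entry records the cell line, G-protein, co-transfected protein and tags used. Methods varied with the source, often transient luciferase assays in mammalian cell lines. A receptor–molecule pair is called responsive (active) if the original authors judged its signal statistically different from baseline and non-responsive (inactive) otherwise.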

UniProt Q8VGD7 = target: T2, UniProt Q8VGD7
T2 sequence (whole entry): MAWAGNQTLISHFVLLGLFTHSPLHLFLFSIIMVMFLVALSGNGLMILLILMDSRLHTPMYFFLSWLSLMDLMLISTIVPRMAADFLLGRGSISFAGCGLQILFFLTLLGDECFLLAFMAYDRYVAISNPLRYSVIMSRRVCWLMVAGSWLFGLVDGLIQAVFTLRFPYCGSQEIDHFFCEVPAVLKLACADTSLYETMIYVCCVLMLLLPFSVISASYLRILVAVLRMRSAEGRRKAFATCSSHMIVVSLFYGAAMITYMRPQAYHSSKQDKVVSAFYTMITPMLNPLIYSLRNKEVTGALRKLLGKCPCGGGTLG
Procedure, shortened: as §1

UniProt Q8VGH1 = target: T3, UniProt Q8VGH1
T3 sequence (whole entry): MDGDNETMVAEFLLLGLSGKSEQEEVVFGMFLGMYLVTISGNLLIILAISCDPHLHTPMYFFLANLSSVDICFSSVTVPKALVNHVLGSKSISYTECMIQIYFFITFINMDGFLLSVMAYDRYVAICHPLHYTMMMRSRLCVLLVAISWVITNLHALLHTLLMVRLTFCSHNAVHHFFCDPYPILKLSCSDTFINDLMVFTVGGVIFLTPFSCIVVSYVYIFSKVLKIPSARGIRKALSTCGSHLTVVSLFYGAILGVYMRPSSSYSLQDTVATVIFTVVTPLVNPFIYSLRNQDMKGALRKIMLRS
Procedure, shortened: as §1

UniProt Q8VGJ1 = target: T4, UniProt Q8VGJ1
T4 sequence (whole entry): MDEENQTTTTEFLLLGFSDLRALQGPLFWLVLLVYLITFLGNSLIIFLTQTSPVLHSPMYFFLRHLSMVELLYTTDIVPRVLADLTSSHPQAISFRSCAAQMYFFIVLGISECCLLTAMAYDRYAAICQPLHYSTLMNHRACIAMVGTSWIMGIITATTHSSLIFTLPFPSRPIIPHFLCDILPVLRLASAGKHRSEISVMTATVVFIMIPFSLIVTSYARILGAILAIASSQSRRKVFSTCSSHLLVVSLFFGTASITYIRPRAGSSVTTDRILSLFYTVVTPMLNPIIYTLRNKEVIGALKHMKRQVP
Procedure, shortened: as §1

UniProt Q8VGJ3 = target: T5, UniProt Q8VGJ3
T5 sequence (whole entry): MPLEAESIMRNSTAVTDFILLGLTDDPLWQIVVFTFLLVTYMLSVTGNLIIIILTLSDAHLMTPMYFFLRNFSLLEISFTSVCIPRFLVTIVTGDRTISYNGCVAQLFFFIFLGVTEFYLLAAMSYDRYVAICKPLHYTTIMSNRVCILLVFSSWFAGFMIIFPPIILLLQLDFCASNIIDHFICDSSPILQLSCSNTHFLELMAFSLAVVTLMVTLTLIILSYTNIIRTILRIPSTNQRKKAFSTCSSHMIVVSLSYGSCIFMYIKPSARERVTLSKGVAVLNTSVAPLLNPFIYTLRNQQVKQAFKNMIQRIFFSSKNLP
Procedure, shortened: as §1

UniProt Q8VGJ5 = target: T6, UniProt Q8VGJ5
T6 sequence (whole entry): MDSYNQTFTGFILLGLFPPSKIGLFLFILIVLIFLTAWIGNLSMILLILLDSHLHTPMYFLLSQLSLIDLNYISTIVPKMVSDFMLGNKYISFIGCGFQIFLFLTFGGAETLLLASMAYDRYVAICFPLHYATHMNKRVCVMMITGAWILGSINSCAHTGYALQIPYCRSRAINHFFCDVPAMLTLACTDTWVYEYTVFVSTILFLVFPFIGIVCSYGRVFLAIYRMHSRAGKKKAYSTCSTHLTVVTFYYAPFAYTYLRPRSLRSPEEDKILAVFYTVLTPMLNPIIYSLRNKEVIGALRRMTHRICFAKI
Procedure, shortened: as §1

UniProt Q8VGL0 = target: T7, UniProt Q8VGL0
T7 sequence (whole entry): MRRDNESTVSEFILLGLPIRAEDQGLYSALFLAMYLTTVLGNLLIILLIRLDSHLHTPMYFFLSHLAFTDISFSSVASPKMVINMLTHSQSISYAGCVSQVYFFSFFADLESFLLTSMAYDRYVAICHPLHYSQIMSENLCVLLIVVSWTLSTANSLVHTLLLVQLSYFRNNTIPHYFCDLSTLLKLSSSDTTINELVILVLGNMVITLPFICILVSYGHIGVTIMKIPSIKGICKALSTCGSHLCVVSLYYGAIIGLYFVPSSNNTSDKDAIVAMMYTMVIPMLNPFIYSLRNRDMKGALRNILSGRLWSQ
Procedure, shortened: as §1

UniProt Q8VGL7 = target: T8, UniProt Q8VGL7
T8 sequence (whole entry): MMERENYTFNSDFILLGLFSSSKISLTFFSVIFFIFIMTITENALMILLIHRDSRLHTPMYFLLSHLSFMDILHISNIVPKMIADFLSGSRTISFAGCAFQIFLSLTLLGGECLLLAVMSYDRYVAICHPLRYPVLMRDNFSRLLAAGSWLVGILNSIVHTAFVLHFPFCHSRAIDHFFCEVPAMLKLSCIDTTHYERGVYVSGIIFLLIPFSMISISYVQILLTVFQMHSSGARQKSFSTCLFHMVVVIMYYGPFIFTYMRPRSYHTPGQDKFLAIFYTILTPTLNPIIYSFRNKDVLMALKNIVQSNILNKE
Procedure, shortened: as §1

UniProt Q8VGM2 = target: T9, UniProt Q8VGM2
T9 sequence (whole entry): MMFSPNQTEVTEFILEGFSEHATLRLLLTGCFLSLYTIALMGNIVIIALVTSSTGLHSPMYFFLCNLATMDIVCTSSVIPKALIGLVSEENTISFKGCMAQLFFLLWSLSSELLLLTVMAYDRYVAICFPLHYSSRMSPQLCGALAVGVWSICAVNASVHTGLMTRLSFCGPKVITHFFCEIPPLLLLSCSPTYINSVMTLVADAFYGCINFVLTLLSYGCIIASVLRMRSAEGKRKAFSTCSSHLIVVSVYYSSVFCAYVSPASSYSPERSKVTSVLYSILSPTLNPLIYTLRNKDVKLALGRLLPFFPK
Procedure, shortened: as §1

UniProt Q8VGP6 = target: T10, UniProt Q8VGP6
T10 sequence (whole entry): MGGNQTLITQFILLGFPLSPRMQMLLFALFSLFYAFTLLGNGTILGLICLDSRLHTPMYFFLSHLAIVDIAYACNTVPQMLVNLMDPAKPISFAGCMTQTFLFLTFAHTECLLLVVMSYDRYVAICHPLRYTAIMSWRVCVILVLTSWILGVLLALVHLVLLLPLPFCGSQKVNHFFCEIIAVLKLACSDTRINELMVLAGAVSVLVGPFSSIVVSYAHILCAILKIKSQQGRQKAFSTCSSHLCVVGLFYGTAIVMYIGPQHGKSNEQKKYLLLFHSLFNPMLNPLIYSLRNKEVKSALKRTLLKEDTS
Procedure, shortened: as §1

UniProt Q8VGQ3 = target: T11, UniProt Q8VGQ3
T11 sequence (whole entry): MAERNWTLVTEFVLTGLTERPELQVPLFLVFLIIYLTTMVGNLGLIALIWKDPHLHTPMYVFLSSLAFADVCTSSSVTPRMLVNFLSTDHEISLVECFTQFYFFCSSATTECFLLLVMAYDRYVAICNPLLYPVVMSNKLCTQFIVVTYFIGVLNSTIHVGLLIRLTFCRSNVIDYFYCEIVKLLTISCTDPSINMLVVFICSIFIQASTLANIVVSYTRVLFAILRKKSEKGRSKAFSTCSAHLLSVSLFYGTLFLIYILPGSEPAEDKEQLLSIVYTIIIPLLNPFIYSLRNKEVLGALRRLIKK
Procedure, shortened: as §1

UniProt Q8VGT4 = target: T12, UniProt Q8VGT4
T12 sequence (whole entry): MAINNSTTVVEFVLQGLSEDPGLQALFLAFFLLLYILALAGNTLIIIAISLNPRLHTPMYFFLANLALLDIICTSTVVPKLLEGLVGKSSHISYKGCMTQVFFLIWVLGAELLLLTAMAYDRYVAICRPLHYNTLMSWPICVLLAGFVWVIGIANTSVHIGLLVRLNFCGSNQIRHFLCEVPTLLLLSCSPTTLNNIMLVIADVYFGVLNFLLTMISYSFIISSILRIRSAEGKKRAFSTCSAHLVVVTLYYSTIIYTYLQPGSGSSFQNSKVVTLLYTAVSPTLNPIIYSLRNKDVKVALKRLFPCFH
Procedure, shortened: as §1

UniProt Q8VGU3 = target: T13, UniProt Q8VGU3
T13 sequence (whole entry): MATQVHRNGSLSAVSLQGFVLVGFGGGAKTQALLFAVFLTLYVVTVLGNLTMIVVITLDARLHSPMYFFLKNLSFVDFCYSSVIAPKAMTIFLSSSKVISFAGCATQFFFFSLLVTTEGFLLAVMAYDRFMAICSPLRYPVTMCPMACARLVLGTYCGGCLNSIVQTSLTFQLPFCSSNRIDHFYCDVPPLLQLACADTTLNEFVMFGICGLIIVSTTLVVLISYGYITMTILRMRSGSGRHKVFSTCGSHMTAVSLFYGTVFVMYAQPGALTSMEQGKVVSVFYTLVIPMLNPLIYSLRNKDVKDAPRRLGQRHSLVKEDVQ
Procedure, shortened: as §1

UniProt Q8VGV1 = target: T14, UniProt Q8VGV1
T14 sequence (whole entry): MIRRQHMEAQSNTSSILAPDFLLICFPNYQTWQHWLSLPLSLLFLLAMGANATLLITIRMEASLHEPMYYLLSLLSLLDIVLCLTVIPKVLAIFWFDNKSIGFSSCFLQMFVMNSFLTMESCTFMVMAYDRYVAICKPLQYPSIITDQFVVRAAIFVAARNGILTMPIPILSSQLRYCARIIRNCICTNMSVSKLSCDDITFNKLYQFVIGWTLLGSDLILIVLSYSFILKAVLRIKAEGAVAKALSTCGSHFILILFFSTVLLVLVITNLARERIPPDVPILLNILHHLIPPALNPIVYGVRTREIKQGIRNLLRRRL
Procedure, shortened: as §1

UniProt Q8VGV7 = target: T15, UniProt Q8VGV7
T15 sequence (whole entry): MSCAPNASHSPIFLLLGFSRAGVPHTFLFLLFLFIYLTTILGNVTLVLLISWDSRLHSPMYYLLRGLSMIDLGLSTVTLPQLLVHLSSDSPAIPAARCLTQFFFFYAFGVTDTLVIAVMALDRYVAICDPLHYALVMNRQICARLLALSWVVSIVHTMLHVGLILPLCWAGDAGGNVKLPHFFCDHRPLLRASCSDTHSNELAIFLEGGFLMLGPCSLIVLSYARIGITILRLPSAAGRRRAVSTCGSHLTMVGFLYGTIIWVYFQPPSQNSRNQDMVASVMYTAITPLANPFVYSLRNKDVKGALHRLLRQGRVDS
Procedure, shortened: as §1

UniProt Q8VGX3 = target: T16, UniProt Q8VGX3
T16 sequence (whole entry): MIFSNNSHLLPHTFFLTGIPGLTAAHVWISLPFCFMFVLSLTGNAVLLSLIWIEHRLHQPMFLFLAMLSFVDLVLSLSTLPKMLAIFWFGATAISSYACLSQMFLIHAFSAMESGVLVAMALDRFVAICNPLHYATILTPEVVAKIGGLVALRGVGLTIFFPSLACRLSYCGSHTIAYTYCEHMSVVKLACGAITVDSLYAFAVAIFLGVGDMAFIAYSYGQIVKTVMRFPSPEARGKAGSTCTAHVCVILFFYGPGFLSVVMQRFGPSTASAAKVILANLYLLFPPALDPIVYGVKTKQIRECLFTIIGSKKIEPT
Procedure, shortened: as §1

UniProt Q8VGX5 = target: T17, UniProt Q8VGX5
T17 sequence (whole entry): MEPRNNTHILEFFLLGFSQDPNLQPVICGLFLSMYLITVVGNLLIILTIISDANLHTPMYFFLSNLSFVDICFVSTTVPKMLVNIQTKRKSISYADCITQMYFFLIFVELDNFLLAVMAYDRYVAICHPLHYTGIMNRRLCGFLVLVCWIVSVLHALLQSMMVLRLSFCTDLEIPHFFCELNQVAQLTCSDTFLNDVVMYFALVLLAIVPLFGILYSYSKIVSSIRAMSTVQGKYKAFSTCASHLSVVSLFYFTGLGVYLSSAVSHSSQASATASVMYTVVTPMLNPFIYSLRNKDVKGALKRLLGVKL
Procedure, shortened: as §1

Measured: odorant receptor agonist call

CCCCOC=O
inactive: all assays above

CCC(=O)C(=O)CC
inactive: all assays above
